Measured values from ChEMBL document CHEMBL2440030, “Insights into soluble guanylyl cyclase activation derived from improved heme-mimetics” (J Med Chem, 2013).
Calls of active or inactive are those of the source. The rule behind the calls is not given here.

species: Rattus norvegicus; assay: Inhibition of soluble guanylyl cyclase in Wistar rat aortic smooth muscle cell assessed as reduction of cGMP accumulation at 1 uM after 15 mins by enzyme immunoassay
In short: (§1)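 Confluent rat aortic smooth muscle cells were exposed to vehicle or compound (0.01−1 μM) for 15 min, alone or together with 1 μM BAY 58-2667. cGMP was then extracted and quantified. Values are means ± SEM, n = 4.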

Row | inhibition [%] | Structure (SMILES)
1 | 80 | O=C(O)CCC(=O)N(CCc1ccccc1OCc1ccc(CCc2ccccc2)cc1)Cc1ccc(C(=O)O)cc1
2 | 80 | O=C(O)CCCC(=O)N(CCc1ccccc1OCc1ccc(CCc2ccccc2)cc1)Cc1ccc(C(=O)O)cc1
3 | 80 | O=C(O)CCCCC(=O)N(CCc1ccccc1OCc1ccc(CCc2ccccc2)cc1)Cc1ccc(C(=O)O)cc1

species: Rattus norvegicus; assay: Activation of soluble guanylyl cyclase in Wistar rat aortic smooth muscle cell assessed as increase of cGMP accumulation after 15 mins by enzyme immunoassay; in short: as §1

Row | Activity | Structure (SMILES)
4 | Dose-dependent effect | O=C(O)CCCCN(CCc1ccccc1OCc1ccc(-c2ccc(Oc3ccccc3)cc2)cc1)Cc1ccc(C(=O)O)cc1

species: Rattus norvegicus; assay: Activation of soluble guanylyl cyclase in Wistar rat aortic smooth muscle cell assessed as increase of cGMP accumulation at 1 uM after 15 mins by enzyme immunoassay; in short: as §1

Row | Activity | Structure (SMILES)
5 | inactive | O=C(O)CCCCCN(CCc1ccccc1OCc1ccc(CCc2ccccc2)cc1)Cc1ccc(C(=O)O)cc1
6 | Active | COc1ccc(COc2ccc(-c3ccc(COc4ccccc4CCN(CCCCC(=O)O)Cc4ccc(C(=O)O)cc4)cc3)cc2)cc1
7 | Active | O=C(O)CCCCN(CCc1ccccc1OCc1ccc(-c2ccc(OCc3ccccc3)cc2)cc1)Cc1ccc(C(=O)O)cc1
8 | Active | O=C(O)CCCC(=O)N(CCc1ccccc1OCc1ccc(-c2ccc(OCc3ccccc3)cc2)cc1)Cc1ccc(C(=O)O)cc1
9 | Active | O=C(O)CCCCN(CCc1ccccc1OCc1ccc(-c2ccc(Oc3ccccc3)cc2)cc1)Cc1ccc(C(=O)O)cc1
10 | inactive | O=C(O)CCCN(CCc1ccccc1OCc1ccc(CCc2ccccc2)cc1)Cc1ccc(C(=O)O)cc1
